According to ChEMBL document CHEMBL4689842, “EUbOPEN Chemogenomics Library wave 1” (2021):

Assays:
Type in all cases: toxicity, cell-based
Fibroblast [1] = assay: Multiplex assay against human fibroblast
How it was run: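 Live cells carried four stains from seeding: Hoechst33342, BioTracker Green Microtubule Cytoskeleton Dye, MitoTracker Red and Annexin V Alexa Fluor 680. They were imaged on a CQ1 microscope at 37°C and 5% CO2 after compound addition. Using CellPathfinder machine-learning gating, cells were split into Hoechst high-intensity objects or normal cells, normal cells into healthy, pyknosed or fragmented nuclei, and pyknosed cells into mitotic or apoptotic; tubulin, mitochondrial-mass and membrane-permeability phenotypes are per cents of healthy-nucleus cells.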

HEK-293T = assay: Incucyte cell viability with HEK293T; conditions: human, 10 µM, compound concentration 10 uM; also: filed as whole numbers so only -1 and 0 and 1 occur
Fibroblast [2] = assay: Incucyte cell viability with human fibroblast; conditions: 10 µM, compound concentration 10 uM; also: filed as whole numbers so only -1 and 0 and 1 occur
U2OS = assay: Incucyte cell viability with U2OS; conditions: human, 10 µM, compound concentration 10 uM; also: filed as whole numbers so only -1 and 0 and 1 occur
[3] = 12 h, 1 µM, compound concentration 1 uM, replicate 1
[4] = 12 h, 1 µM, compound concentration 1 uM, replicate 2
[5] = 12 h, 10 µM, compound concentration 10 uM, replicate 1
[6] = 12 h, 10 µM, compound concentration 10 uM, replicate 2
[7] = 24 h, 1 µM, compound concentration 1 uM, replicate 1
[8] = 24 h, 1 µM, compound concentration 1 uM, replicate 2
[9] = 24 h, 10 µM, compound concentration 10 uM, replicate 1
[10] = 24 h, 10 µM, compound concentration 10 uM, replicate 2
[11] = 48 h, 1 µM, compound concentration 1 uM, replicate 1
[12] = 48 h, 1 µM, compound concentration 1 uM, replicate 2
[13] = 48 h, 10 µM, compound concentration 10 uM, replicate 1
[14] = 48 h, 10 µM, compound concentration 10 uM, replicate 2
[15] = 6 h, replicate number 1, timepoint 6 hours
[16] = 12 h, replicate number 1, timepoint 12 hours
[17] = 18 h, replicate number 1, timepoint 18 hours
[18] = 24 h, replicate number 1, timepoint 24 hours

C[C@@H](Oc1cc(-n2cnc3ccc(CN4CCN(C)CC4)cc32)sc1C(N)=O)c1ccccc1C(F)(F)F [GSK-461364]
Population Apoptotic (%) (Fibroblast [1]; [3]): 75% | Population Fragmented Nuclei (%) (Fibroblast [1]; [3]): 30% | Population Healthy Nuclei (%) (Fibroblast [1]; [3]): 36% | Population Hoechst High Intensity Objects (%) (Fibroblast [1]; [3]): 14% | Population Membrane Permeable-Phenotype (%) (Fibroblast [1]; [3]): 34% | Population Mitochondria Different-Phenotype (%) (Fibroblast [1]; [3]): 11% | Population Mitotic Cells (%) (Fibroblast [1]; [3]): 25% | Population Normal (%) (Fibroblast [1]; [3]): 85% | Population Pyknosed Nuclei (%) (Fibroblast [1]; [3]): 33% | Population Tubulin-Different-Phenotype (%) (Fibroblast [1]; [3]): 69% | Population Apoptotic (%) (Fibroblast [1]; [4]): 12% | Population Fragmented Nuclei (%) (Fibroblast [1]; [4]): 12% | Population Healthy Nuclei (%) (Fibroblast [1]; [4]): 71% | Population Hoechst High Intensity Objects (%) (Fibroblast [1]; [4]): 4% | Population Membrane Permeable-Phenotype (%) (Fibroblast [1]; [4]): 12% | Population Mitochondria Different-Phenotype (%) (Fibroblast [1]; [4]): 35% | Population Mitotic Cells (%) (Fibroblast [1]; [4]): 87% | Population Normal (%) (Fibroblast [1]; [4]): 95% | Population Pyknosed Nuclei (%) (Fibroblast [1]; [4]): 16% | Population Tubulin-Different-Phenotype (%) (Fibroblast [1]; [4]): 30% | Population Apoptotic (%) (Fibroblast [1]; [5]): 78% | Population Fragmented Nuclei (%) (Fibroblast [1]; [5]): 29% | Population Healthy Nuclei (%) (Fibroblast [1]; [5]): 40% | Population Hoechst High Intensity Objects (%) (Fibroblast [1]; [5]): 25% | Population Membrane Permeable-Phenotype (%) (Fibroblast [1]; [5]): 21% | Population Mitochondria Different-Phenotype (%) (Fibroblast [1]; [5]): 47% | Population Mitotic Cells (%) (Fibroblast [1]; [5]): 21% | Population Normal (%) (Fibroblast [1]; [5]): 74% | Population Pyknosed Nuclei (%) (Fibroblast [1]; [5]): 30% | Population Tubulin-Different-Phenotype (%) (Fibroblast [1]; [5]): 90% | Population Apoptotic (%) (Fibroblast [1]; [6]): 40% | Population Fragmented Nuclei (%) (Fibroblast [1]; [6]): 13% | Population Healthy Nuclei (%) (Fibroblast [1]; [6]): 55% | Population Hoechst High Intensity Objects (%) (Fibroblast [1]; [6]): 9% | Population Membrane Permeable-Phenotype (%) (Fibroblast [1]; [6]): 71% | Population Mitochondria Different-Phenotype (%) (Fibroblast [1]; [6]): 100% | Population Mitotic Cells (%) (Fibroblast [1]; [6]): 59% | Population Normal (%) (Fibroblast [1]; [6]): 90% | Population Pyknosed Nuclei (%) (Fibroblast [1]; [6]): 31% | Population Tubulin-Different-Phenotype (%) (Fibroblast [1]; [6]): 100% | Population Apoptotic (%) (Fibroblast [1]; [7]): 70% | Population Fragmented Nuclei (%) (Fibroblast [1]; [7]): 31% | Population Healthy Nuclei (%) (Fibroblast [1]; [7]): 44% | Population Hoechst High Intensity Objects (%) (Fibroblast [1]; [7]): 17% | Population Membrane Permeable-Phenotype (%) (Fibroblast [1]; [7]): 12% | Population Mitochondria Different-Phenotype (%) (Fibroblast [1]; [7]): 25% | Population Mitotic Cells (%) (Fibroblast [1]; [7]): 29% | Population Normal (%) (Fibroblast [1]; [7]): 82% | Population Pyknosed Nuclei (%) (Fibroblast [1]; [7]): 24% | Population Tubulin-Different-Phenotype (%) (Fibroblast [1]; [7]): 80% | Population Apoptotic (%) (Fibroblast [1]; [8]): 50% | Population Fragmented Nuclei (%) (Fibroblast [1]; [8]): 14% | Population Healthy Nuclei (%) (Fibroblast [1]; [8]): 68% | Population Hoechst High Intensity Objects (%) (Fibroblast [1]; [8]): 4% | Population Membrane Permeable-Phenotype (%) (Fibroblast [1]; [8]): 18% | Population Mitochondria Different-Phenotype (%) (Fibroblast [1]; [8]): 35% | Population Mitotic Cells (%) (Fibroblast [1]; [8]): 50% | Population Normal (%) (Fibroblast [1]; [8]): 95% | Population Pyknosed Nuclei (%) (Fibroblast [1]; [8]): 17% | Population Tubulin-Different-Phenotype (%) (Fibroblast [1]; [8]): 28% | Population Apoptotic (%) (Fibroblast [1]; [9]): 60% | Population Fragmented Nuclei (%) (Fibroblast [1]; [9]): 35% | Population Healthy Nuclei (%) (Fibroblast [1]; [9]): 42% | Population Hoechst High Intensity Objects (%) (Fibroblast [1]; [9]): 43% | Population Membrane Permeable-Phenotype (%) (Fibroblast [1]; [9]): 35% | Population Mitochondria Different-Phenotype (%) (Fibroblast [1]; [9]): 54% | Population Mitotic Cells (%) (Fibroblast [1]; [9]): 40% | Population Normal (%) (Fibroblast [1]; [9]): 56% | Population Pyknosed Nuclei (%) (Fibroblast [1]; [9]): 22% | Population Tubulin-Different-Phenotype (%) (Fibroblast [1]; [9]): 78% | Population Apoptotic (%) (Fibroblast [1]; [10]): 82% | Population Fragmented Nuclei (%) (Fibroblast [1]; [10]): 10% | Population Healthy Nuclei (%) (Fibroblast [1]; [10]): 47% | Population Hoechst High Intensity Objects (%) (Fibroblast [1]; [10]): 6% | Population Membrane Permeable-Phenotype (%) (Fibroblast [1]; [10]): 90% | Population Mitochondria Different-Phenotype (%) (Fibroblast [1]; [10]): 100% | Population Mitotic Cells (%) (Fibroblast [1]; [10]): 17% | Population Normal (%) (Fibroblast [1]; [10]): 93% | Population Pyknosed Nuclei (%) (Fibroblast [1]; [10]): 41% | Population Tubulin-Different-Phenotype (%) (Fibroblast [1]; [10]): 100% | Population Apoptotic (%) (Fibroblast [1]; [11]): 70% | Population Fragmented Nuclei (%) (Fibroblast [1]; [11]): 42% | Population Healthy Nuclei (%) (Fibroblast [1]; [11]): 44% | Population Hoechst High Intensity Objects (%) (Fibroblast [1]; [11]): 21% | Population Membrane Permeable-Phenotype (%) (Fibroblast [1]; [11]): 20% | Population Mitochondria Different-Phenotype (%) (Fibroblast [1]; [11]): 8% | Population Mitotic Cells (%) (Fibroblast [1]; [11]): 30% | Population Normal (%) (Fibroblast [1]; [11]): 78% | Population Pyknosed Nuclei (%) (Fibroblast [1]; [11]): 13% | Population Tubulin-Different-Phenotype (%) (Fibroblast [1]; [11]): 76% | Population Apoptotic (%) (Fibroblast [1]; [12]): 25% | Population Fragmented Nuclei (%) (Fibroblast [1]; [12]): 31% | Population Healthy Nuclei (%) (Fibroblast [1]; [12]): 62% | Population Hoechst High Intensity Objects (%) (Fibroblast [1]; [12]): 12% | Population Membrane Permeable-Phenotype (%) (Fibroblast [1]; [12]): 18% | Population Mitochondria Different-Phenotype (%) (Fibroblast [1]; [12]): 11% | Population Mitotic Cells (%) (Fibroblast [1]; [12]): 75% | Population Normal (%) (Fibroblast [1]; [12]): 87% | Population Pyknosed Nuclei (%) (Fibroblast [1]; [12]): 5% | Population Tubulin-Different-Phenotype (%) (Fibroblast [1]; [12]): 34% | Population Apoptotic (%) (Fibroblast [1]; [13]): 90% | Population Fragmented Nuclei (%) (Fibroblast [1]; [13]): 52% | Population Healthy Nuclei (%) (Fibroblast [1]; [13]): 31% | Population Hoechst High Intensity Objects (%) (Fibroblast [1]; [13]): 45% | Population Membrane Permeable-Phenotype (%) (Fibroblast [1]; [13]): 22% | Population Mitochondria Different-Phenotype (%) (Fibroblast [1]; [13]): 45% | Population Mitotic Cells (%) (Fibroblast [1]; [13]): 9% | Population Normal (%) (Fibroblast [1]; [13]): 54% | Population Pyknosed Nuclei (%) (Fibroblast [1]; [13]): 15% | Population Tubulin-Different-Phenotype (%) (Fibroblast [1]; [13]): 68% | Population Apoptotic (%) (Fibroblast [1]; [14]): 75% | Population Fragmented Nuclei (%) (Fibroblast [1]; [14]): 39% | Population Healthy Nuclei (%) (Fibroblast [1]; [14]): 58% | Population Hoechst High Intensity Objects (%) (Fibroblast [1]; [14]): 38% | Population Membrane Permeable-Phenotype (%) (Fibroblast [1]; [14]): 5% | Population Mitochondria Different-Phenotype (%) (Fibroblast [1]; [14]): 27% | Population Mitotic Cells (%) (Fibroblast [1]; [14]): 25% | Population Normal (%) (Fibroblast [1]; [14]): 61% | Population Pyknosed Nuclei (%) (Fibroblast [1]; [14]): 2% | Population Tubulin-Different-Phenotype (%) (Fibroblast [1]; [14]): 84% | Growth Rate (HEK-293T; [15]): 0 | Growth Rate (HEK-293T; [16]): 0 | Growth Rate (HEK-293T; [17]): 0 | Growth Rate (HEK-293T; [18]): 0 | Growth Rate (Fibroblast [2]; 0 h, replicate number 2, timepoint 0 hours): 0 | Growth Rate (Fibroblast [2]; [15]): 0 | Growth Rate (Fibroblast [2]; 6 h, replicate number 2, timepoint 6 hours): 1 | Growth Rate (Fibroblast [2]; [16]): 0 | Growth Rate (Fibroblast [2]; [17]): 0 | Growth Rate (Fibroblast [2]; [18]): 0 | Growth Rate (U2OS; [15]): 1 | Growth Rate (U2OS; [16]): 0 | Growth Rate (U2OS; [17]): 0 | Growth Rate (U2OS; [18]): 0
